Each block holds one compound with its values, some of them ahead of it.
Columns and labels:
MDCK-MDR1 cells [1] = system: MDCK-MDR1 cells
MDCK-MDR1 cells [2] = assay: Uptake of radiolabelled substrates into MDCK-MDR1 cells in DPBS with HEPES
[3] = system: ATP production in MDCK-MDR1 cells; assay: ATP assay; assay type: cell-based; settings: 20 mM HEPES in culture medium
How it was run: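 MDCK-MDR1 cells grown in DMEM with 10% heat-inactivated calf serum at 37 °C, 5% CO2, in 96-well plates for 6–7 days to full confluence, in medium without HEPES (Set 1) or with 20 mM HEPES (Set 2). Cells lysed for […]; ATP in lysate read by luminescence kit, with protein measured by Bradford. At least triplicate; mean ± SD.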

MDCK-MDR1 cells [4] = assay type: in vitro ADME
[5] = Bidirectional transepithelial transport of [3H]lopinavir across MDCK-MDR1 cells; assay type: in vitro ADME; settings: dog, MDCK-MDR1, 37 °C; for Papp A→B at 0.5 μCi/mL: MDCK-MDR1, pH 7.4, PappA-B; for Papp B→A at 0.5 μCi/mL: MDCK-MDR1, pH 7.4, PappB-A

Compound: O=S(=O)(O)CCN1CCN(CCO)CC1 [HEPES, 4-(2-hydroxyethyl)-1-piperazineethanesulfonic acid]
elevation of ATP production, Set 2 compared to Set 1 [3]: 70%

Compound: N[C@@H](CCC(=O)O)C(=O)O [glutamic acid]
elevation of uptake over the control (MDCK-MDR1 cells [2]; 15 mM HEPES): about 30%
elevation of uptake over the control (MDCK-MDR1 cells [2]; 25 mM HEPES): ~45%

Compound: Cc1cccc(C)c1OCC(=O)N[C@@H](Cc1ccccc1)[C@@H](O)C[C@H](Cc1ccccc1)NC(=O)[C@H](C(C)C)N1CCCNC1=O [lopinavir]
accumulation into cells versus control (0 mM HEPES) (MDCK-MDR1 cells [1]): significant reduction
accumulation by Set 2 cells compared with Set 1 cells (MDCK-MDR1 cells [4]; Set 2 grown with 20 mM HEPES, Set 1 without, 0, 15, 25 mM HEPES in DPBS): significantly less
accumulation by Set 2 cells compared to Set 1 cells (MDCK-MDR1 cells [4]; in the presence of 1 μM or 2 μM unlabelled lopinavir, DPBS with 25 mM HEPES): higher accumulation
elevation of accumulation, Set 2 versus Set 1 cells (MDCK-MDR1 cells [4]; in the presence of 5 μM unlabelled lopinavir, DPBS with 25 mM HEPES): not statistically different
Papp A→B at 0.5 μCi/mL ([5]; 25 mM HEPES in DPBS): 22.8 ± 1.03 ×10⁻⁶ cm/s
Papp A→B at 0.5 μCi/mL ([5]; Control (0 mM HEPES) in DPBS): 30.2 ± 2.56 ×10⁻⁶ cm/s
Papp B→A at 0.5 μCi/mL ([5]; 25 mM HEPES in DPBS): 165 ± 11.1 ×10⁻⁶ cm/s
Papp B→A at 0.5 μCi/mL ([5]; Control (0 mM HEPES) in DPBS): 148 ± 7.92 ×10⁻⁶ cm/s

The next lines start with the values.

accumulation into cells versus control (0 mM HEPES) (MDCK-MDR1 cells [1]): significant reduction
Compound: CC(C)c1nc(CN(C)C(=O)N[C@H](C(=O)N[C@@H](Cc2ccccc2)C[C@H](O)[C@H](Cc2ccccc2)NC(=O)OCc2cncs2)C(C)C)cs1 [ritonavir]

change of uptake in the presence of HEPES (MDCK-MDR1 cells [2]; 15 and 25 mM HEPES): no significant change
Compound: N[C@@H](Cc1ccccc1)C(=O)O [phenylalanine]
